According to ChEMBL document CHEMBL3393048, “Discovery of potent cytotoxic ortho-aryl chalcones as new scaffold targeting tubulin and mitosis with affinity-based fluorescence” (J Med Chem, 2014):
Active and inactive are the calls of the source. The rule behind the calls is not given here.

Key:
A549 [1] = assay: Antiproliferative activity against human A549 cells after 48 hrs by SRB method; assay type: functional, cell-based; conditions: A549, 48 h
In short: (§1)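 SRB assay. Cells in DMEM high glucose with 10% FBS were seeded at 5000/well and grown 24 h; a day-0 plate was fixed at that point. Compounds were added in triplicate for 48 h. Cells were fixed with TCA at 4 °C for 1 h, stained with 0.4% SRB, and the dye was solubilized in 10 mM Tris pH 10.4. OD was read at 515 nm with day-0 OD subtracted. IC50 came from nonlinear regression of dose–response curves from at least two independent experiments.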

[2] = Antiproliferative activity against human CNE2 cells after 48 hrs by SRB method; assay type: functional, cell-based; conditions: CNE-2, 48 h
In short: (§2)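 SRB assay. Cells in DMEM high glucose with 10% FBS were seeded at 5000/well and grown 24 h; a day-0 plate was fixed at that point. Compounds were added in triplicate for 48 h. IC50 came from nonlinear regression of dose–response curves from at least two independent experiments.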

SW480 = assay: Antiproliferative activity against human SW480 cells after 48 hrs by SRB method; assay type: functional, cell-based; conditions: SW480, 48 h; in short: as §2
MCF7 [3] = assay: Antiproliferative activity against human MCF7 cells after 48 hrs by SRB method; assay type: functional, cell-based; conditions: MCF7, 48 h; in short: as §2
HepG2 = assay: Antiproliferative activity against human HepG2 cells after 48 hrs by SRB method; assay type: functional, cell-based; conditions: HepG2, 48 h; in short: as §2
Tubulin (Homo sapiens) [4] = molecular target: T1, Tubulin (Homo sapiens) (UniProt P68371+Q9H4B7+P0DPH7+P68366+Q13509+Q71U36+P04350+Q3ZCM7+P07437+P68363+Q9BQE3+Q6PEY2+Q13885+Q9BVA1+Q9BUF5); assay: Inhibition of tubulin polymerization (unknown origin) at 20 uM by DAPI staining-based fluorescence microscopy; assay type: protein-complex assay
Tubulin (Homo sapiens) [5] = molecular target: T1, Tubulin (Homo sapiens); assay: Inhibition of tubulin polymerization (unknown origin) at 5 uM by DAPI staining-based fluorescence microscopy; assay type: protein-complex assay
A2780 [6] = assay: Antiproliferative activity against human A2780 cells after 48 hrs by SRB method; assay type: functional, cell-based; conditions: A2780, 48 h; in short: as §2
A2780 [7] = assay: Antiproliferative activity against taxol-resistant human A2780 cells after 48 hrs by SRB method; assay type: functional, cell-based; conditions: A2780, 48 h; in short: as §2
[8] = Antiproliferative activity against human HCT8 cells after 48 hrs by SRB method; assay type: functional, cell-based; conditions: HCT-8, 48 h; in short: as §2
[9] = Antiproliferative activity against vincristine-resistant human HCT8 cells after 48 hrs by SRB method; assay type: functional, cell-based; conditions: HCT-8, 48 h; in short: as §1
A549 [10] = assay: Antiproliferative activity against cis-platinum-resistant human A549 cells after 48 hrs by SRB method; assay type: functional, cell-based; conditions: A549, 48 h; in short: as §1
MCF7 [11] = assay: Antiproliferative activity against doxorubicin-resistant human MCF7 cells after 48 hrs by SRB method; assay type: functional, cell-based; conditions: MCF7, 48 h; in short: as §2
A2780 [12] = assay: Drug resistance index, ratio of IC50 for taxol-resistant human A2780 cells to IC50 for human A2780 cells; assay type: functional
In short: (§3)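 Drug resistance index = IC50 in the resistant line / IC50 in its parental line. […] Pairs: A549/CDDP vs A549, MCF-7/DOX vs MCF-7, A2780/TAX vs A2780, HCT-8/VCT vs HCT-8.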

[13] = Drug resistance index, ratio of IC50 for vincristine-resistant human HCT8 cells to IC50 for human HCT8 cells; assay type: functional, HCT-8; in short: as §3
A549 [14] = assay: Drug resistance index, ratio of IC50 for cis-platinum-resistant human A549 cells to IC50 for human A549 cells; assay type: functional; in short: as §3
MCF7 [15] = assay: Drug resistance index, ratio of IC50 for doxorubicin-resistant human MCF7 cells to IC50 for human MCF7 cells; assay type: functional; in short: as §3
A549 [16] = assay: Cell cycle arrest in human A549 cells assessed as accumulation at G2/M phase at 7.81 to 250 nM after 24 hrs by Hoechst 33342 staining-based ArrayScanVTI analysis; assay type: functional
In short: (§4)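 A549 cells were seeded at 5000/well, cultured overnight, then treated 24 h over a 7.81–250 concentration series. Cells were fixed in prewarmed paraformaldehyde 10 min, permeabilized with Triton X-100, and nuclei stained with Hoechst 33342. Imaging was by ArrayScan VTI high-content analysis. Phase percentage = cells within a gated fluorescence intensity / total cells counted.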

A549 [17] = assay: Cell cycle arrest in human A549 cells assessed as accumulation at G2/M phase at 62.5 nM after 24 hrs by Hoechst 33342 staining-based ArrayScanVTI analysis; assay type: functional; in short: as §4
Tubulin = assay: Inhibition of tubulin polymerization (unknown origin) by DAPI staining-based fluorescence microscopy; assay type: protein-complex assay, Homo sapiens
In short: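 Purified tubulin (99% pure; 20 μM as supplied) mixed with compound in general tubulin buffer (80 mM PIPES pH 6.9, 2.0 mM MgCl₂, 0.5 mM EGTA) with 1 mM GTP, 20% glycerol and DAPI reporter. Polymerization tracked kinetically at 37 °C as fluorescence rise (ex 360, em 450 nm). Duplicate wells per concentration. IC50 from at least two independent experiments.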

Structure (SMILES)	IC50 (A549 [1]) [nM]	IC50 [2] [nM]	IC50 (SW480) [nM]	IC50 (MCF7 [3]) [nM]	IC50 (HepG2) [nM]	inhibition (Tubulin (Homo sapiens) [4])	inhibition (Tubulin (Homo sapiens) [5])	IC50 (A2780 [6]) [nM]	IC50 (A2780 [7]) [nM]	IC50 [8] [nM]	IC50 [9] [nM]	IC50 (A549 [10]) [nM]	IC50 (MCF7 [11]) [nM]	Ratio IC50 (A2780 [12])	Ratio IC50 [13]	Ratio IC50 (A549 [14])	Ratio IC50 (MCF7 [15])	Activity (A549 [16])	Activity (A549 [17])	IC50 (Tubulin) [nM]
COc1ccc(OC)c(/C=C/C(=O)c2ccccc2-c2ccc(OC)c(OC)c2)c1	4100	2400	5200	3100	2100	Active	–	–	–	–	–	–	–	–	–	–	–	–	–	–
COc1cc(/C=C/C(=O)c2ccccc2-c2ccc(F)cc2)ccc1O	7600	2500	6600	4000	2800	–	inactive	–	–	–	–	–	–	–	–	–	–	–	–	–
COc1ccc(/C=C/C(=O)c2ccccc2-c2ccc(F)cc2)cc1B(O)O	82	21	41	220	30	–	–	63	230	63	84	74	24	3.6	1.3	1.1	0.6	Active	Active	3400
COc1ccc(/C=C/C(=O)c2ccccc2-c2ccc(F)cc2)cc1O	65	87	57	190	23	–	–	27	500	38	420	430	7	18	11	10	0.04	Active	Active	1300
COc1ccc(/C=C/C(=O)c2ccccc2-c2cc(OC)c(OC)c(OC)c2)cc1O	290	790	300	680	190	–	–	380	1600	520	2000	590	170	4.3	4	2	0.24	–	–	2800
CC(=O)O[C@H]1C(=O)[C@@]2(C)[C@H]([C@H](OC(=O)c3ccccc3)[C@]3(O)C[C@H](OC(=O)[C@H](O)[C@@H](NC(=O)c4ccccc4)c4ccccc4)C(C)=C1C3(C)C)[C@]1(OC(C)=O)CO[C@@H]1C[C@@H]2O [PACLITAXEL]	–	–	7	–	28	–	–	–	–	21	2600	–	–	–	–	–	–	–	–	–
COc1ccc(/C=C/C(=O)c2ccccc2-c2ccc(F)nc2)cc1OC	1200	1600	1300	2800	1000	–	–	–	–	–	–	–	–	–	–	–	–	–	–	–
COc1ccc(/C=C/C(=O)c2ccccc2-c2cccc(F)c2)cc1	280	73	140	640	110	–	–	160	860	200	220	480	84	5.2	1.1	2.1	0.64	–	–	4000
COc1ccc(/C=C/C(=O)c2ccccc2-c2cccnc2)cc1	580	64	200	830	97	–	–	–	–	–	–	–	–	–	–	–	–	–	–	–
COc1ccc(C(=O)/C=C/c2ccccc2-c2ccc(F)cc2)cc1O	940	750	340	560	190	–	–	–	–	–	–	–	–	–	–	–	–	–	–	–
COc1cccc2c1C(=O)c1c(O)c3c(c(O)c1C2=O)C[C@@](O)(C(=O)CO)C[C@@H]3O[C@H]1C[C@H](N)[C@H](O)[C@H](C)O1 [DOXORUBICIN]	–	–	–	–	–	–	–	–	1900	–	3400	290	–	–	–	–	–	–	–	–
O=C(/C=C/c1cccs1)c1ccccc1-c1ccc(F)cc1	12000	5900	16000	9500	6200	Active	–	–	–	–	–	–	–	–	–	–	–	–	–	–
COc1ccc(-c2ccccc2C(=O)/C=C/c2ccc(F)cc2)cc1OC	8600	5400	6800	7100	4300	inactive	–	–	–	–	–	–	–	–	–	–	–	–	–	–
COc1ccc(/C=C/C(=O)c2ccccc2-c2ccc(OC)c(OC)c2)cc1OC	8500	2500	7600	4900	3200	–	inactive	–	–	–	–	–	–	–	–	–	–	–	–	–
COc1ccc(C(=O)/C=C/c2ccccc2-c2ccc(F)cc2)cc1OC	7500	7600	8300	7100	6600	–	–	–	–	–	–	–	–	–	–	–	–	–	–	–
COc1ccc(/C=C/C(=O)c2ccccc2-c2ccc(F)cc2)cc1OC	440	81	570	240	95	–	–	–	–	–	–	–	–	–	–	–	–	–	–	–
COc1cccc(/C=C/C(=O)c2ccccc2-c2ccc(F)cc2)c1OC	7100	5200	5700	5300	5000	Active	–	–	–	–	–	–	–	–	–	–	–	–	–	–
COc1ccc(C(=O)/C=C/c2ccccc2-c2ccc(F)nc2)cc1OC	17000	17000	15000	41000	17000	–	–	–	–	–	–	–	–	–	–	–	–	–	–	–
COc1ccc(-c2ccccc2C(=O)/C=C/c2ccc(Br)cc2)cc1OC	6800	4800	6500	8300	3300	inactive	–	–	–	–	–	–	–	–	–	–	–	–	–	–
COc1cc(C(=O)/C=C/c2ccccc2-c2ccc(F)nc2)ccc1O	13000	19000	8500	27000	9900	–	–	–	–	–	–	–	–	–	–	–	–	–	–	–
